Results from ChEMBL document CHEMBL1142518, “Potential nicotinic acetylcholine receptor ligands from 2,4-methanoproline derivatives” (J Med Chem, 2008).
The source made the active and inactive calls. No cut-off for these calls is given here.

Tests used:
[1] = biological target: Neuronal acetylcholine receptor; alpha4/beta2 (Homo sapiens) (UniProt P17787+P43681); test: Binding affinity to human nAChR-alpha-4-beta-2 in HEK293 cells; assay type: cell-based
Method in brief: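 Cloned human α4β2 nAChR in HEK-293 cell membranes, tested by SPA radioligand binding. Used [3H]epibatidine 1 nM, WGA-coated PVT beads 1 mg/well and 30 µg membrane protein/well, in Tris-HCl buffer (50 mM, 150 mM NaCl, 5 mM KCl, pH 7.4). Nonspecific binding defined with 10 µM epibatidine. Incubated 2-4 h at room temperature and read by scintillation counting. 4-parameter logistic IC50 converted to Ki by Cheng-Prusoff.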

[2] = biological target: Neuronal acetylcholine receptor; alpha3/beta4 (Homo sapiens) (UniProt P30926+P32297); test: Binding affinity to human nAChR-alpha-3-beta-4 in HEK293 cells; assay type: cell-based
Method in brief: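 Scintillation proximity assay on membranes from HEK-293 cells expressing cloned human α3β4 nAChR. [3H]epibatidine 2 nM, WGA-coated PVT beads 1.5 mg/well, 30 µg membrane protein/well, in 50 mM Tris-HCl, 150 mM NaCl, 5 mM KCl, pH 7.4. Nonspecific binding defined with 10 µM epibatidine. Equilibrated 2-4 h at room temperature, then scintillation counted. IC50 from 4-parameter logistic fit, converted to Ki by Cheng-Prusoff.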

SMILES | Activity [1] | Activity [2]
Cc1cc(C23CC(CN2)C3)on1 | inactive | inactive
Clc1ccc(OCC23CC(CN2)C3)cn1 | inactive | inactive
c1ccc(OCC23CC(CN2)C3)cc1 | inactive | inactive
Cc1cc(/C=C/C23CC(CN2)C3)on1 | inactive | inactive
Cc1cc(CCC23CC(CN2)C3)on1 | inactive | inactive
c1cncc(OCC23CC(CN2)C3)c1 | inactive | inactive
